The record followed here is ChEMBL document CHEMBL1128719, “The synthesis, structure-activity, and structure-side effect relationships of a series of 8-alkoxy- and 5-amino-8-alkoxyquinolone antibacterial agents” (J Med Chem, 1995).

The structures appear in SMILES notation. ≈ marks a conversion by molar mass, not a printed value.

Data set [1] deals with Staphylococcus aureus. Nature of the data set: In vitro antibacterial activity was tested for Staphylococcus aureus H228. It counts as functional. Put shortly: (§1)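 Microtitration (microdilution) MIC determination in μg/mL against a panel of Gram-positive, Gram-negative and anaerobic organisms. Values come from duplicate or triplicate experiments and are stated accurate to ±50%.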

For data set [2], the system named is Streptococcus pyogenes. Nature of the data set: In vitro antibacterial activity was tested for Streptococcus pyogenes C203. The data set is classed as functional. Put shortly: as §1
The test system of data set [3] is Escherichia coli. Nature of the data set: In vitro antibacterial activity was tested for Escherichia coli H560. It counts as functional. Put shortly:
as §1

Data set [4] has as its system Escherichia coli. Nature of the data set: In vitro antibacterial activity was tested for Escherichia coli Vogel. The data set is classed as functional. Put shortly: as §1
In data set [5] the test system is Streptococcus pneumoniae. Nature of the data set: In vitro antibacterial activity was tested for Streptococcus pneumoniae SV-1. It counts as functional. Put shortly: as §1
The subject of data set [6] is Pseudomonas aeruginosa. Nature of the data set: In vitro antibacterial activity was tested for Pseudomonas aeruginosa UI-18. The data set is classed as functional. Put shortly: as §1
The subject of data set [7] is Peptoniphilus asaccharolyticus. Nature of the data set: In vitro antibacterial activity was tested for Pepto asac PA 3-1. It counts as functional. Put shortly: as §1
The species entered for data set [8] is Mus musculus. Nature of the data set: Phototoxic skin reaction in depilated female CD-1 mice. The data set is classed as functional. Put shortly:
(§2)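 Female CD-1 mice, depilated, given a single oral or subcutaneous dose. UVA (320–400 nm) exposure for 3 h, starting 1 h post-dose. Initial doses were 30, 100 and 300 mg/kg. PTD50 (dose giving phototoxic skin reaction in 50% of mice) derived by probit method. First day of positive reaction and no-effect dose taken from raw data.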

Data set [9] deals with Cutibacterium acnes. Nature of the data set: In vitro antibacterial activity was tested for Propion acnes PA5-1. It counts as functional. Put shortly:
as §1

For data set [10], the system named is Klebsiella pneumoniae. Nature of the data set: In vitro antibacterial activity was tested for Klebsiella pneumoniae MGH-2. It counts as functional. Put shortly:
as §1

The subject of data set [11] is Providencia rettgeri. Nature of the data set: In vitro antibacterial activity was tested for Providencia rettgeri H1771. The data set is classed as functional. Put shortly:
as §1

Data set [12] has as its system Clostridioides difficile. Nature of the data set: In vitro antibacterial activity was tested for Clostridium diff CD1-1. The data set is classed as functional.
The test system of data set [13] is Clostridium perfringens. Nature of the data set: In vitro antibacterial activity against Clostridium perfringens CP 3-1. The data set is classed as functional.
For data set [14], the species on record is Mus musculus. Nature of the data set: Phototoxic skin reaction in depilated female CD-1 mice. It counts as toxicity, organism-based. The conditions noted are these: in vivo. Put shortly: as §2
The test system of data set [15] is Staphylococcus aureus. Nature of the data set: In vitro antibacterial activity was tested for Staphylococcus aureus UC-76. The data set is classed as functional. Put shortly: as §1
Data set [16] deals with Enterococcus faecalis. Nature of the data set: In vitro antibacterial activity was tested for Streptococcus faecalis MGH-2. It counts as functional. Put shortly: as §1
In data set [17] the test system is Bacteroides fragilis. Nature of the data set: In vitro antibacterial activity against Bacteroides fragilis BFA. The data set is classed as functional. Put shortly:
as §1

Data set [18] relates to Enterobacter cloacae. Nature of the data set: In vitro antibacterial activity was tested for Enterobacter cloacae HA2646. The data set is classed as functional.
Data set [19] concerns V79. Nature of the data set: Clonogenic cytotoxicity against Chinese hamster V-79 cells. The data set is classed as functional, cell-based. The conditions noted are these: Cricetulus griseus.

Consider `COc1c(N2CCC(C)(CN)C2)c(F)cc2c(=O)c(C(=O)O)cn(C3CC3)c12` (configuration not stated), for which the MIC was found to be 0.025 µg/mL (≈ 0.0642 µM) in [1]; 0.013 µg/mL (≈ 0.0334 µM) in data set [2]; 0.05 µg/mL (≈ 0.128 µM) in data set [3]; 0.1 µg/mL (≈ 0.257 µM) in [4]; 0.013 µg/mL (≈ 0.0334 µM) in data set [5]; 1.6 µg/mL (≈ 4.11 µM) in data set [6]. Further, the minimum inhibitory concentration (MIC) in [7] came out at 0.8 µg/mL (≈ 2.05 µM); in data set [9] it was 0.4 µg/mL (≈ 1.03 µM); in [10], 0.2 µg/mL (≈ 0.514 µM); in data set [11], 0.4 µg/mL (≈ 1.03 µM); in data set [12], 0.8 µg/mL (≈ 2.05 µM); in data set [13] it was 0.2 µg/mL (≈ 0.514 µM). Also, the MIC in [15] turned out to be 0.006 µg/mL (≈ 0.0154 µM); in data set [16] it was 0.025 µg/mL (≈ 0.0642 µM); in data set [17], 0.4 µg/mL (≈ 1.03 µM); in data set [18] it was 0.1 µg/mL (≈ 0.257 µM). The No effect dose in data set [8] is reported as 100 mg. The molecule also yielded a PTD50 in data set [14] of more than 100 mg.
As to `NC1CCCN(c2c(F)cc3c(=O)c(C(=O)O)cn(C4CC4)c3c2F)C1` (configuration not stated), the MIC in [7] amounted to 1.6 µg/mL (≈ 4.4 µM); in data set [9] it was 0.4 µg/mL (≈ 1.1 µM); in data set [12], 1.6 µg/mL (≈ 4.4 µM); in [13] it was 0.2 µg/mL (≈ 0.55 µM); in data set [17], 1.6 µg/mL (≈ 4.4 µM). In data set [8], this molecule yielded a No effect dose of 30 mg. The PTD50 in data set [14] turned out to be 55 mg.
In the case of `CC1(CN)CCN(c2c(F)c(N)c3c(=O)c(C(=O)O)cn(C4CC4)c3c2F)C1` (configuration not stated), the MIC came out at 0.2 µg/mL (≈ 0.51 µM) in [7]; 0.4 µg/mL (≈ 1.02 µM) in data set [9]; 1.6 µg/mL (≈ 4.08 µM) in [12]; 0.025 µg/mL (≈ 0.0637 µM) in [13]; 0.8 µg/mL (≈ 2.04 µM) in data set [17]. The molecule further gave a No effect dose in [8] of 30 mg. The PTD50 in [14] is more than 30 mg.
As for `CC1(CN)CCN(c2cc3c(cc2F)c(=O)c(C(=O)O)cn3C2CC2)C1` (configuration not stated), the MIC in [7] is 1.6 µg/mL (≈ 4.45 µM); in data set [9] it was 1.6 µg/mL (≈ 4.45 µM); in data set [12] it was 6.3 µg/mL (≈ 17.5 µM); in [13], 0.2 µg/mL (≈ 0.556 µM); in [17] it was 6.3 µg/mL (≈ 17.5 µM). Also, the No effect dose in [8] came to 100 mg. This molecule came in with a PTD50 in [14] of more than 100 mg.
For `CC1(CN)CCN(c2nc3c(cc2F)c(=O)c(C(=O)O)cn3C2CC2)C1` (configuration not stated), the MIC in data set [7] was found to be 1.6 µg/mL (≈ 4.44 µM); in data set [9], 1.6 µg/mL (≈ 4.44 µM); in data set [12] it was 25 µg/mL (≈ 69.4 µM); in data set [13], 0.2 µg/mL (≈ 0.555 µM); in data set [17], 6.3 µg/mL (≈ 17.5 µM). In data set [8], this molecule yielded a No effect dose of 300 mg. The same molecule came in with a PTD50 in [14] of more than 300 mg.
For `O=C(O)c1cn(C2CC2)c2cc(N3CCNCC3)c(F)cc2c1=O` [CIPROFLOXACIN], the MIC in [1] amounted to 3.1 µg/mL (≈ 9.36 µM); in data set [2] it was 0.8 µg/mL (≈ 2.41 µM); in [3] it was 0.025 µg/mL (≈ 0.0754 µM); in data set [5] it was 1.6 µg/mL (≈ 4.83 µM); in data set [6], 0.4 µg/mL (≈ 1.21 µM); in data set [7], 1.6 µg/mL (≈ 4.83 µM). Besides, the MIC came out at 0.8 µg/mL (≈ 2.41 µM) in data set [9]; 0.1 µg/mL (≈ 0.302 µM) in data set [10]; 0.1 µg/mL (≈ 0.302 µM) in data set [11]; 0.2 µg/mL (≈ 0.604 µM) in data set [15]; 0.8 µg/mL (≈ 2.41 µM) in [16]; 3.1 µg/mL (≈ 9.36 µM) in data set [17]. The same molecule registered a No effect dose in data set [8] of 100 mg. This molecule registered a PTD50 in data set [14] of 172 mg.
For the molecule `COc1c(N2CC[C@H](N)C2)c(F)cc2c(=O)c(C(=O)O)cn(C3CC3)c12`, the MIC came out at 0.05 µg/mL (≈ 0.138 µM) in [1]; 0.025 µg/mL (≈ 0.0692 µM) in data set [2]; 0.025 µg/mL (≈ 0.0692 µM) in data set [3]; 0.025 µg/mL (≈ 0.0692 µM) in data set [4]; 0.025 µg/mL (≈ 0.0692 µM) in [5]; 0.4 µg/mL (≈ 1.11 µM) in data set [6]. Besides, the MIC in [7] amounted to 0.8 µg/mL (≈ 2.21 µM); in [9], 0.4 µg/mL (≈ 1.11 µM); in data set [10], 0.05 µg/mL (≈ 0.138 µM); in [11], 0.1 µg/mL (≈ 0.277 µM); in [12], 0.2 µg/mL (≈ 0.553 µM); in data set [13] it was 0.2 µg/mL (≈ 0.553 µM). In addition, the minimal inhibitory concentration (MIC) in data set [15] is 0.013 µg/mL (≈ 0.036 µM); in data set [16], 0.05 µg/mL (≈ 0.138 µM); in data set [17], 0.2 µg/mL (≈ 0.553 µM); in data set [18], 0.025 µg/mL (≈ 0.0692 µM). The IC50 in data set [19] amounted to 32 µg/mL (≈ 88.6 µM).

As usually defined, the MIC is the smallest concentration in the dilution series that meets the test's criterion for growth inhibition. Lower therefore signals inhibition by little substance. As usually defined, the IC50 is the point on the concentration scale where inhibition reaches its midpoint. A low value points to greater potency.
